Source: PubChem BioAssay
In the library only some 5.6% were active in any assay of this set; here they are far more common.
MPTP inh = inhibitors of mitochondrial permeability transition pore | isolated mouse mitochondria, Ca2+ swelling absorbance, 30 min | inhibition, % at 10 µM | 1.4% of 360,000 active;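 active = inhibition of 50% or more, scaled per plate between neutral and stimulator controls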;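 note: 0% = DMSO wells given calcium and 100% = 1 mM EGTA wells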
NR3A LBD binder = modulators (binders) of human NR3A ligand-binding domain. NR3A LBD differential scanning fluorimetry, Tm shift; 0% = protein alone, 100% = glycine-bound protein. AID 1259313. 2.5% of 340,000 active. Tm shift relative to glycine control, % at 25 µM;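 active = melting temperature shift of at least 10% of the positive control shift, at one fixed dose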
CHOP UPR activ = activators of apoptotic arm of unfolded protein response (CHOP). CHO-CHOP luciferase reporter, UPR activation, luminescence; percent of tunicamycin response over DMSO baseline. 0.34% of 330,000 active. activation, % at 10 µM;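 active = at 10 µM dose, activation of 40% or more, normalized to positive control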;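 note: 100% = tunicamycin at 10 µg/mL and 0% = DMSO alone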
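Test system: CHO CHOP reporter cells. Input: 500 CHO-CHOP cells per well. Medium: F12 with 10% FBS. Technique: luciferase luminescence. Measure: percent activation relative to tunicamycin control. Dosing: 10 µM compound, 0.5% DMSO. Timing: 16-18 h cell attachment, then 6 h compound exposure, 37 °C.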
aDG glyco up = alpha-DG glycosylation activation. Pro5-aDG cells, alpha-DG glycosylation AlphaScreen (IIH6); 0% Pro5, 100% B10-LARGE cell signal. 0.22% of 360,000 active. activation, % at 10 µM;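 active = activation of at least 8% versus controls, or a plate z-score of at least 8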;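 note: Pro5 are CHO cells carrying HIG-tagged alpha-DG that lacks glycosylation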
XBP1 UPR activ = activators of adaptive arm of unfolded protein response (XBP1). activation, % at 20 µM. CHO-XBP1 luciferase reporter, IRE1-XBP1 UPR activation, luminescence; percent of tunicamycin response, DMSO as zero. 0.33% of 330,000 active;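 active = versus positive control, 20 µM dose yields 30% or more activation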;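 note: 100% = tunicamycin at 10 µg/mL and 0% = DMSO only wells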
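assay system = CHO-XBP1 luciferase reporter cells | amount = 1000 cells/well | buffer or medium = F12 plus 10% FBS | compound dosing = single point, 20 µM final compound, 1% DMSO | incubation = 16-18 h cell attachment at 37 °C, then 6 h compound exposure | detection = Steady-Glo luminescence read | controls = tunicamycin 10 µg/mL and vehicle-only wells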
CHOP inh = CHOP inhibition in unfolded protein response. CHO-K1 CHOP-promoter luciferase, tunicamycin-induced, 15-18 h. inhibition, % at 10 µM. 3.8% of 220,000 active;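 active = compounds that reduced the stress-induced luciferase reporter signal by more than about 70% of percent inhibition, limit read from the data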;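 note: 0% = tunicamycin plus vehicle and 100% = wells without tunicamycin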
CHOP confirm = confirmation of CHOP induction inhibitors; shares compounds with CHOP inh; CHO-CHOP promoter luciferase reporter, tunicamycin-induced, luminescence; inhibition, % at 10 µM; 45% of 2,100 active; AID 504437;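 active = mean of three repeat readings of reporter signal inhibition above a set limit, cut at about 70% in these data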;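 note: 0% = tunicamycin plus vehicle and 100% = wells lacking tunicamycin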
Starred values were filed as active, the others as inactive; · = no result given.

SMILES	MPTP inh	NR3A LBD binder	CHOP UPR activ	aDG glyco up	XBP1 UPR activ	CHOP inh	CHOP confirm
CC(C)(CNc1ccc(C(F)(F)F)cc1[N+](=O)[O-])N1CCOCC1	-1	4	1	0	-1	·	·
CCC(CC)NC(=O)c1cc2c(C)nn(Cc3ccccc3Cl)c2s1	-6	-5	-1	0	4	46	·
O=C(Nc1nccs1)c1cc2c(s1)CCCCC2	1	1	-9	0	-16	98*	78*
Cc1ccc(NC(=O)COc2ncnc3c(Cl)cc(Cl)cc23)cc1[N+](=O)[O-]	-1	1	-1	0	0	104*	4
Cc1ccc(S(=O)(=O)N2CC3(O)CN(C(=O)OC(C)C)N(C(=O)OC(C)C)CC3(OC(=O)NCc3ccco3)C2)cc1 (stereo not given)	0	·	·	0	·	·	·
COc1ccc(-n2nc3c(c2NC(=O)COc2ccccc2OC)CS(=O)(=O)C3)cc1	-2	·	·	0	·	·	·
CCCCC1=CC2=C(c3ccco3)C(=O)C(C)(OC(=O)c3ccc(OC)cc3)C(=O)C2=CN1Cc1ccco1 (stereo not given)	1	-2	1	0	-1	102*	37
c1cc2c3c(cccc3c1)NC1(CCCCCC1)N2	2	-5	5	0	6	107*	-4
COc1ccc(CCNC(=O)c2ccc3ccccc3n2)cc1	-1	0	2	0	3	·	·
COc1c(CC=C(C)C)cc(C2CC(=O)c3c(O)cc(O)cc3O2)cc1CC=C(C)C (stereo not given)	25	30*	13	0	5	104*	110*
Cc1ccccc1C(=O)Nc1ccc(C(=O)N/N=C/c2ccncc2)cc1	-2	-1	1	0	-2	-8	·
CC1(C(=O)Nc2ccc3[nH]ncc3c2)CCN1C(=O)CCc1ccccc1 (stereo not given)	-1	·	·	0	·	·	·
CC(C)C[C@H](NC(=O)OC(C)(C)C)C(=O)N/N=C/C1=Cc2ccccc2OC1C (stereo not given in full)	-2	-4	-1	0	4	103*	91*
COc1cc(OC)cc(-c2nc3ccccc3c(=O)n2OC(=O)c2ccc(Br)cc2)c1	39	-2	-1	0	-1	106*	112*
CCCOC(=O)c1ccc(Oc2c(-c3ccc(O)cc3O)n[nH]c2C)cc1	-14	·	-1	0	-1	105*	69
C#CCOCCOCCOCCNc1nc(N2CCN(C(=O)[C@H](CCCCN)n3cc([C@@H](N)CO)nn3)CC2)nc(N2CCN(C(=O)[C@H](CCCCN)n3cc([C@@H](N)CC(C)C)nn3)CC2)n1	-2	2	0	3	0	·	·
COc1ccc(CNc2oc(-c3cccc4ccccc34)nc2C#N)cc1	4	9	-2	0	0	97*	98*
CC(=O)Nc1ccc(-c2ccc(NC(C)=O)cc2)cc1	0	-10	0	-1	1	-29	·
Cc1cccc(NC(=O)CSc2nccn2Cc2ccco2)c1C	1	1	2	0	3	·	·
CC(=O)NC(c1ccc(F)c(F)c1)c1nc(-c2ccccc2)cs1 (stereo not given)	1	·	·	0	·	·	·
BrC(=C\c1ccccc1)/C=N/n1cnnc1	0	-4	·	-1	·	106*	-22
CCC(C)Sc1nc2c(c(=O)[nH]c(=O)n2C)n1Cc1ccc(Cl)cc1 (stereo not given)	1	2	-1	0	6	98*	103*
Cc1ccc(O)c(-c2cc(-c3ccccc3C)[nH]n2)c1	3	4	3	0	6	106*	8
COc1ccc(C(=O)N2CCN(Cc3ccccc3C(F)(F)F)CC2)cc1	0	-1	8	0	-2	·	·
Cc1ccc(NC(=O)CSc2n[nH]c(-c3cccnc3)n2)c(Br)c1	-1	-1	1	0	-1	·	·
SMILES	MPTP inh	NR3A LBD binder	CHOP UPR activ	aDG glyco up	XBP1 UPR activ	CHOP inh	CHOP confirm
COc1ccccc1-c1cc(C(F)(F)F)nc(S(=O)(=O)CCCC(=O)NC(C)C)n1	-1	2	21	-1	-7	112*	117*
COc1ccc(/C=c2\sc3nc(-c4ccccc4OC)nn3c2=O)c(OC)c1	1	3	0	0	5	102*	21
Cc1ccc(N=Cc2cc3c(cc2O)OC(N)=C(C#N)C3c2ccccc2)cc1 (stereo not given)	25	12*	5	0	-3	99*	82*
CCOc1cc(/C=N\NC(=O)Cc2ccccc2)ccc1OCC(=O)Nc1ccc(C)c(C)c1	-2	-1	32	0	26	97*	127*
COCCCNC(=O)C1CCC(CNS(=O)(=O)c2ccc(Cl)cc2)CC1 (stereo not given)	0	-1	1	0	-2	2	·
Nc1nc(N)c(Br)c(Nc2ccc(Cl)c(Cl)c2)n1	-2	1	·	0	·	·	·
COc1ccc2c(c1)c1ccc3c(c1n2C)C(=O)C=CC3=O	4	-5	-2	0	-11	104*	41
COc1ccc(C(C(=O)NC2CCCCC2)N(C(=O)CCl)c2cccc(Cl)c2)cc1 (stereo not given)	0	-3	·	0	·	106*	104*
COc1ccc(OC)c(C2(O)CSC(=Nc3cccnc3)N2Cc2ccco2)c1 (stereo not given)	0	-1	2	0	5	-7	·
Cc1ccccc1CNS(=O)(=O)c1ccccc1[N+](=O)[O-]	1	3	1	1	-2	19	·
CCN(Cc1ccccc1)N=Nc1ccccc1	1	·	·	0	·	·	·
C1=CCC(CN2CCNCC2)CC1 (stereo not given)	1	1	-2	0	-2	-16	·
O=C1CSC(=Nc2ccc(Cl)cc2)N1	0	0	1	0	-7	·	·
Cc1nn(-c2ccccc2)c(Cl)c1/C=C1\SC(=S)N(CCCCCC(=O)O)C1=O	6	2	0	0	-5	9	·
Cc1cccc(C(=O)c2cnc3ccccc3c2-c2ccccc2)c1	3	-1	0	0	1	102*	77*
O=S(=O)(Nc1ccc(Cc2ccncc2)cc1)c1ccc(Cl)c(Cl)c1	0	-2	-2	2	0	103*	54
Cc1ccc(OCc2nc(-c3ccccc3)no2)c(C)c1	-6	-3	5	0	7	24	·
